The text below walks through data of ChEMBL document CHEMBL5260794, “Synthesis and biological evaluation of a new class of benzothiazines as neuroprotective agents” (Eur J Med Chem, 2017).

The source made the active and inactive calls. No cut-off for these calls is given here.

For data set [1], the species on record is Rattus norvegicus. Nature of the data set: Neuroprotective activity against oxygen glucose deprivation/reperfusion-induced Wistar rat cortical brain assessed as reduction in glutamate release by measuring minimal effective concentration. It counts as functional. The essentials: (§1)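 Male Wistar rat cortical slices (400 μm) in oxygenated ACSF, pH 7.4, 1 h at room temperature, then 30 min at 37 °C. OGD for 30 min in glucose-free ACSF with 11 mM sucrose under 95% N₂/5% CO₂. Compound added in the reoxygenation buffer. Glutamate and LDH release measured. Mean ± SEM of at least four experiments, ANOVA with Dunnett test.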

A short description of data set [2]: Cytotoxicity against human SH-SY5Y cells assessed as cell viability at 10 uM measured after 24 hrs by MTT assay. Format: toxicity, cell-based. The essentials: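 SH-SY5Y cells (RPMI 1640, 10% FBS, 37 °C, 5% CO₂, exponential growth) seeded 8 x 10⁴ cells/mL and left to attach 24 h, then exposed to compound alone for 24 h. MTT viability read. Morphology graded 0-4 on the USP 28 scale under phase contrast. Compound diluted from DMSO stock in PBS, final DMSO <0.01%.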

In data set [3] the test system is SH-SY5Y. Description: Neuroprotective activity against glutamate-induced toxicity in human SH-SY5Y cells assessed as reduction in ROS production measured after 24 hrs by DCFH-DA staining based assay. It counts as functional, cell-based. Particulars: dose 0.1-10 µM. The essentials: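 Human SH-SY5Y neuroblastoma cells were preloaded with DCFH-DA (5 μM, 30 min) and washed in PBS. They were then pretreated for 1 h with compound (0.1-10 μM; DMSO stock diluted in PBS, final DMSO <0.01%) and challenged with glutamate (50 mM). Fluorescence (ex 485/em 535 nm) was read at 24 h and expressed as % inhibition of glutamate-induced ROS. Data are mean ± SEM of 4 experiments run in triplicate or quadruplicate.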

Data set [4] has as its system SH-SY5Y. Description: Neuroprotective activity against 6-OHDA-induced toxicity in human SH-SY5Y cells assessed as reduction in ROS production at 0.1 to 10 uM by DCFH-DA staining based assay. It counts as functional, cell-based. Particulars: dose 0.1-10 µM, TDE = time-dependent effect. The essentials:
(§2)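 SH-SY5Y cells loaded with DCFH-DA (5 μM, 30 min) and washed. Pretreated 1 h with compound (0.1-10 μM), then 6-OHDA 55 μM. Fluorescence (ex 485/em 535 nm) read at 1 h or 24 h and expressed as % inhibition of 6-OHDA-induced ROS. 4 independent experiments.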

Data set [5] concerns SH-SY5Y. Nature of the data set: Neuroprotective activity against glutamate-induced toxicity in human SH-SY5Y cells assessed as reduction in cell detachment at 10 uM pretreated for 1 hr followed by glutamate challenge measured after 24 hrs by phase-contrast light microscopic analysis. It counts as functional, cell-based. As to conditions: time 25.0 hrs. An outline of the steps: (§3)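 SH-SY5Y cells attached 24 h, then pretreated 1 h with compound (0.1-10 μM) before glutamate 50 mM for 24 h. Viability by MTT. Morphology under phase-contrast microscope, scored by the USP 28 grade scale (0-4). Mean ± SEM of 4 independent experiments run in triplicate or quadruplicate, ANOVA with Dunnett test.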

Data set [6] is filed under the species Rattus norvegicus. Description: Neuroprotective activity against oxygen glucose deprivation/reperfusion-induced Wistar rat cortical brain assessed as concentration required to reduce LDH release by measuring efficacy window. It counts as functional. The essentials: as §1
The species named for data set [7] is Rattus norvegicus. Nature of the data set: Neuroprotective activity against oxygen glucose deprivation/reperfusion-induced Wistar rat cortical brain assessed as concentration required to reduce glutamate release by measuring efficacy window. It counts as functional. The essentials:
as §1

Data set [8] deals with SH-SY5Y. Nature of the data set: Neuroprotective activity against glutamate-induced toxicity in human SH-SY5Y cells assessed as reduction in grade 2 to 3 toxicity at 10 uM pretreated for 1 hr followed by glutamate challenge measured after 24 hrs by phase-contrast light microscopic analysis. It counts as functional, cell-based. As to conditions: time 25.0 hrs. An outline of the steps:
as §3

Data set [9] concerns SH-SY5Y. Description: Neuroprotective activity against glutamate-induced toxicity in human SH-SY5Y cells assessed as reduction in cell rounding at 10 uM pretreated for 1 hr followed by glutamate challenge measured after 24 hrs by phase-contrast light microscopic analysis. Format: functional, cell-based. As to conditions: time 25.0 hrs. The essentials: as §3
For data set [10], the species on record is Rattus norvegicus. Description: Neuroprotective activity against oxygen glucose deprivation/reperfusion-induced Wistar rat cortical brain assessed as reduction in LDH release by measuring minimal effective concentration. It counts as functional. The essentials:
as §1

The species entered for data set [11] is Rattus norvegicus. Description: Inhibition of transient voltage-dependent sodium current in Wistar rat brain piriform cortex layer at 50 uM by whole cell patch clamp method relative to control. It counts as functional.
The subject of data set [12] is SH-SY5Y. Description: Neuroprotective activity against glutamate-induced toxicity in human SH-SY5Y cells assessed as reduction in G0/G1 phase cells at 10 uM pretreated for 1 hr followed by glutamate challenge measured after 24 hrs by propidium staining based flow cytometry. It counts as functional, cell-based. Particulars: time 25.0 hrs. The essentials:
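SH-SY5Y cells (2.5 x 10⁵ cells/mL) pretreated 1 h with compound, then given glutamate 50 mM for 24 h. Cells fixed in 70% ethanol (30 min, 4 °C), held at -20 °C for at least 24 h, stained with propidium iodide. Flow cytometry on at least 1x10⁴ cells, cell-cycle phases and sub-G₀/G₁ fraction quantified. 4 independent experiments.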

The test system of data set [13] is SH-SY5Y. Description: Neuroprotective activity against 6-OHDA-induced toxicity in human SH-SY5Y cells assessed as reduction in ROS production by DCFH-DA staining based assay. As to conditions: dose 0.1-10 µM. Format: functional, cell-based. An outline of the steps:
as §2

Data set [14] has as its system SH-SY5Y. Nature of the data set: Neuroprotective activity against glutamate-induced toxicity in human SH-SY5Y cells assessed as reduction in ROS production at 0.1 to 10 uM by DCFH-DA staining based assay. It counts as functional, cell-based. Particulars: dose 0.1-10 µM, time 24.0 hrs, TDE = time-dependent effect. An outline of the steps: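 SH-SY5Y cells loaded with DCFH-DA (5 μM, 30 min) and washed before treatment. Pretreated 1 h with compound (0.1-10 μM), then glutamate 50 mM. Fluorescence (ex 485/em 535 nm) read at 1 h or 24 h and expressed as % inhibition of glutamate-induced ROS. 4 independent experiments.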

The species named for data set [15] is Rattus norvegicus. Description: Neuroprotective activity against oxygen glucose deprivation/reperfusion-induced Wistar rat cortical brain assessed as reduction in glutamate release relative to control. It counts as functional. Also on record: concentration or dose not given beside the values. The essentials:
as §1

Data set [16] concerns SH-SY5Y. Description: Neuroprotective activity against 6-OHDA-induced toxicity in human SH-SY5Y cells assessed as cell viability at 0.1 uM pretreated for 1 hr followed by 6-OHDA challenge measured after 2 hrs by MTT assay. Format: functional, cell-based. As to conditions: time 3.0 hrs.
Data set [17] has as its system SH-SY5Y. Description: Neuroprotective activity against 6-OHDA-induced toxicity in human SH-SY5Y cells assessed as reduction in ROS production at 0.1 uM pretreated for 1 hr followed by 6-OHDA challenge measured after 2 hrs by DCFH-DA staining based assay. Format: functional, cell-based. As to conditions: time 3.0 hrs.
The test system of data set [18] is SH-SY5Y. Nature of the data set: Neuroprotective activity against glutamate-induced toxicity in human SH-SY5Y cells assessed as reduction in condensed and fragmented nuclei at 10 uM pretreated for 1 hr followed by glutamate challenge measured after 24 hrs by DAPI staining based assay (reference value: 16.9 +/- 1.5%). Format: functional, cell-based. As to conditions: time 25.0 hrs. An outline of the steps:
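Cells pretreated 1 h with compound (0.1-10 μM), then glutamate 50 mM for 24 h. DAPI staining; cells with condensed or fragmented nuclei scored as apoptotic, reported as percentage. Mean ± SEM of 4 independent experiments.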

The test system of data set [19] is SH-SY5Y. Nature of the data set: Neuroprotective activity against 6-OHDA-induced toxicity in human SH-SY5Y cells assessed as increase in cell viability at 10 uM pretreated for 1 hr followed by 6-OHDA challenge measured after 2 hrs by MTT assay. Format: functional, cell-based. Particulars: time 3.0 hrs. An outline of the steps:
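SH-SY5Y cells attached 24 h, then pretreated 1 h with compound (0.1-10 μM) and challenged with 6-OHDA 55 μM for 2 h. 6-OHDA made fresh in nitrogen-gassed 5 μM ascorbic acid, and controls received medium with ascorbic acid. Viability by MTT. Mean ± SEM of 4 independent experiments run in triplicate or quadruplicate, ANOVA with Dunnett test.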

Regarding `CCCN(CCC)/C(C)=N/C1=Nc2ccccc2CS1`, the MEC in the data set listed under Rattus norvegicus [1] came out at 1 µM; in the data set filed under Rattus norvegicus [10] it was 0.1 µM. Besides, the viability reduction at 24 h, 10 µM in data set [2] is 10%. The Activity entry is “Dose-Dependent Effect” in the data set with SH-SY5Y [3]; “Tde” with SH-SY5Y [4]; “Dose-Dependent Effect” in the data set on SH-SY5Y [13]; “Tde” in the data set with SH-SY5Y [14]; 90.5% in the data set listed under Rattus norvegicus [15]. The result in the data set on SH-SY5Y [5], with SH-SY5Y [8], in the data set on SH-SY5Y [9], in the data set on SH-SY5Y [12], in the data set on SH-SY5Y [16] and with SH-SY5Y [17] was Active. For the same compound, the outcome in the data set with SH-SY5Y [18] and in the data set with SH-SY5Y [19] was Active. The Efficacy in the data set filed under Rattus norvegicus [6] and in the data set listed under Rattus norvegicus [7] was 0.1 µM each time. For the same compound, the inhibition in vivo at 50 µM in the data set listed under Rattus norvegicus [11] was determined as 15.9%.
With `CCN(CC)/C(C)=N/C1=Nc2ccccc2CS1`, the MEC in the data set listed under Rattus norvegicus [1] and in the data set listed under Rattus norvegicus [10] was 0.1 µM in each case. Besides, in data set [2], the viability reduction at 24 h, 10 µM was 10%. Also, the Activity result in the data set on SH-SY5Y [3] was “Dose-Dependent Effect”; in the data set with SH-SY5Y [4], “Tde”; with SH-SY5Y [13], “Dose-Dependent Effect”; in the data set with SH-SY5Y [14], “Tde”; in the data set filed under Rattus norvegicus [15], 100%. In addition, the outcome in the data set on SH-SY5Y [5], in the data set on SH-SY5Y [8], in the data set with SH-SY5Y [9], with SH-SY5Y [12], with SH-SY5Y [16] and with SH-SY5Y [17] was Active. Besides, the result in the data set on SH-SY5Y [18] and in the data set with SH-SY5Y [19] was Active. The Efficacy in the data set listed under Rattus norvegicus [6] and in the data set listed under Rattus norvegicus [7] was 0.1 µM in each case. The compound also came in with an inhibition in vivo at 50 µM in the data set listed under Rattus norvegicus [11] of 51.9%.
